Compounds with a hit are over-represented: about 4.3% of the library has one in this group of screens.
B2AR ag: human beta-2 adrenergic receptor agonism by FAP. P07550. Am2.2-beta2AR cells, FAP receptor internalization, flow cytometry. response, % (test concentration not listed). 0.43% of 340,000 active;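 active = response above a set limit, near 3 SD of response in nonfluorescent compounds, cut at about 42% in these data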
HTR2A ag: agonists of mouse serotonin 5-HT2A receptor (HTR2A); P35363; AID 624169; 0.66% of 360,000 active; activation, % at 7.6 µM; CHO-K1 mHTR2A beta-arrestin complementation, luminescence; percent of 30 µM serotonin response;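 active = activation above a run cutoff, the mean activation of all tested compounds plus 3 SD, cut at about 14% in these data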;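 note: 0% = plate median of compound wells and 100% = 30 µM serotonin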
TAAR1 agonist: human TAAR1 agonism. Q96RJ0. CHO RD-HGA16 TAAR1, Fluo-8 calcium fluorescence; vehicle wells 0%, saturating PEA agonist 100%. activation, % at 3 µM. 0.99% of 360,000 active. AID 624467;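 active = activation above the mean activation of all test compounds in the run plus 3 SD, cut at about 38% in these data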
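Repeats: no replicates (n 1) | Material: CHO-derived RD-HGA16 cells with stable Gα16 and human TAAR1 | Technique: Kinetic Fluo-8 calcium fluorescence | Schedule: 17-24 h seeding, 75 min 37 °C dye, 30 min RT | Evaluation: % activation from peak over basal fluorescence ratio, DMSO-to-PEA scaled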
TAAR1 antag: antagonists of human TAAR1; inhibition, % at 3 µM; CHO RD-HGA16 TAAR1, Fluo-8 calcium fluorescence, antagonist; Q96RJ0; 1.5% of 360,000 active;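 active = inhibition above a per-plate cutoff, the mean inhibition of test compounds on that plate plus 3 SD, cut at about 49% in these data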;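 note: 0% = DMSO plus EC80 beta-PEA response and 100% = DMSO alone without agonist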
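Test system: CHO RD-HGA16 cells bearing hTAAR1 | Reagent: β-PEA, EC80 | Compound dosing: 3 µM, single point | Schedule: Dye loading 75 min at 37 °C, then 30 min room temperature | Signal: Calcium fluorescence with Fluo-8 | Evaluation: Percent inhibition of PEA-evoked calcium signal, max/basal emission ratio | Control set: DMSO-only wells and EC80 β-PEA-stimulated wells | Repeats: Singlicate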
MC4R ag barr: activates human MC4R beta-arrestin recruitment. P32245. U2OS MC4R beta-arrestin complementation, luminescence; percent of melanotan II response, DMSO zero. activation, % at 8.9 µM. 0.98% of 360,000 active;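 active = activation above a per-plate cutoff, the mean activation of sample wells on that plate plus 3 SD, cut at about 8% in these data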
Target sequence (P32245 whole entry, looked up): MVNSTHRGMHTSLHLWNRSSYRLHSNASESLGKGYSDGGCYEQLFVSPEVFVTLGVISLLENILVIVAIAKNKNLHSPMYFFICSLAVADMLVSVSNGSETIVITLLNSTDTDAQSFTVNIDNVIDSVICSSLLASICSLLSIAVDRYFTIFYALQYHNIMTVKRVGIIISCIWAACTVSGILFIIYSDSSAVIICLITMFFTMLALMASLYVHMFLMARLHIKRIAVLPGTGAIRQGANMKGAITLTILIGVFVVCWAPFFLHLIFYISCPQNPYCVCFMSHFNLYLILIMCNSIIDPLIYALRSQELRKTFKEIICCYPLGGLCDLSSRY
MC4R antagonist: human MC4R antagonism in cAMP assay. 0.48% of 360,000 active. P32245. MC4R-expressing cells, MTII-stimulated cAMP, LANCE TR-FRET. AID 540295. inhibition, % at 6.5 µM;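 active = inhibition above its plate's cutoff, the mean of tested wells on that plate plus 3 SD, cut at about 29% in these data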;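 note: 0% = Melanotan II alone and 100% = Melanotan II plus saturating MCL0020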
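Material – human MC4R-expressing U2OS cells · Repeats – no replicates · Detection – TR-FRET with Eu-cAMP and labeled anti-cAMP, 671 nm · Times – compound 30 min, challenge 1 h, detection 1 h · Compound – single nominal compound dose of 6.5 µM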
The depositor's hits bear a star; · = not tested or not shown.

SMILES	B2AR ag	HTR2A ag	TAAR1 agonist	TAAR1 antag	MC4R ag barr	MC4R antagonist
COc1ccc(C2CC3(CC(C)(C)NC(SC)=N3)Oc3cc(O)cc(C)c32)cc1 (configuration not stated)	31	-1	51*	5	1	8
Cc1cc(SCC(=O)Nc2cccc(S(=O)(=O)NC3=NCCCCC3)c2)nc2ccccc12	5	-6	11	49*	0	13
COc1ccc(OCC2CN(Cc3ccccc3)S(=O)(=O)CCO2)cc1 (configuration not stated)	·	·	0	18	·	·
COc1ccc(C(CNC(=O)c2ccc(S(=O)(=O)Nc3ccc(F)cc3)cc2)N(C)C)cc1 (configuration not stated)	4	-3	45*	17	-3	3
O=C(/C=C/[C@H]1O[C@@H](n2ccc(=O)[nH]c2=O)[C@H](O)[C@@H]1O)NCC1CCCO1 (some centres not stated)	·	1	0	-12	·	·
CC1CCN(S(=O)(=O)c2ccc(C(=O)NCc3ccc4c(c3)OCO4)cc2)CC1	11	-5	17	58*	4	0
COCC(=O)N1CCC(Oc2ccc(C(=O)N(C)CCCC3CCCC3)cc2)CC1	0	1	5	-16	-2	0
CCCCNC(=O)C1(C)CCC(=O)N1C1CCN(Cc2ccccc2)CC1 (configuration not stated)	·	6	6	-19	·	·
Cc1nc(N2CCN(c3ccccc3)CC2)nc2c1C(=O)CCC2	-1	-6	11	57*	-1	0
Cc1ccc(C)c(CSc2nnc(-c3cccs3)n2Cc2ccco2)c1	67*	3	10	12	0	9
O=C1N/C(=C/c2ccc(N3CCCC3)cc2)C(=O)N1c1ccccc1	12	2	0	-6	8.5*	-12
CCN(CC)c1ccc(-c2nn3c(-c4n[nH]c5c4CCC5)nnc3s2)cc1	-5	35*	8	-22	5	-17
CCC(C)(C)NC(=O)C1CCC(CNS(=O)(=O)c2cccc3nsnc23)CC1 (configuration not stated)	-2	7	·	·	-1	-5
COc1ccc(COc2cc(-c3cccc(OC)c3)nc3ccc(NC(=O)c4ccccc4)cc23)cc1	5	0	8	53*	0	2
COc1cccc(-c2csc(N3CCN(C(=O)Nc4ccc(Cl)cc4)CC3)n2)c1	4	-2	10	58*	-4	11
Nc1cccc2c1C(=O)N(C(=O)/C=C/c1ccc(F)cc1)C2=O	87*	4	0	-1	3	-4
CCn1c(SCc2nc(-c3cccs3)no2)nnc1-c1c[nH]c2ccccc12	4	-2	18	50*	-1	5
COc1ccc(-c2noc(CN(C)C(=O)c3ccoc3C)n2)cc1	7	3	8	-8	-1	5
COc1cc(/C=C/C(=O)OCC(=O)N2c3ccccc3NC(=O)C2(C)C)cc(OC)c1OC	26	-2	27	64*	1	9
COC(=O)C1=C(C)N(Cc2ccccc2)C(=NCc2cccc(C(F)(F)F)c2)N[C@H]1c1cccc(F)c1	37	2	42*	34	13*	9
CCC1=C(OC(=O)N(CC)CC)N2C(=O)OC(=NCC3CC3)[C@]2(C)[C@H]2C1=CC[C@H]1C(=O)N(C)C(=O)[C@H]12	-13	5	14	12	0	3
Oc1ccc(C23CCCC2C2(CCCC2)c2ccc(O)cc2O3)c(O)c1 (configuration not stated)	11	0	71*	99*	7	10
C=CCn1c(N)cc(=O)nc1SC(C)C(=O)Nc1ccc(C(=O)OCC)cc1 (configuration not stated)	3	-9	-1	1	2	11
O=C(NNC(=O)c1cc2cc(Br)ccc2oc1=O)c1ccc(O)cc1	-15	2	38*	-17	-3	6
O=C1Nc2ccccc2/C1=N/N=C/c1ccc(-c2ccc([N+](=O)[O-])cc2)o1	43*	2	1	-8	4	20
SMILES	B2AR ag	HTR2A ag	TAAR1 agonist	TAAR1 antag	MC4R ag barr	MC4R antagonist
COc1ccc(-n2c(=O)[nH]c3cc(C(=O)NCCc4ccccc4)ccc3c2=O)cc1OC	-1	-8	0	-1	2	0
COc1ccc(NS(=O)(=O)c2ccc(C(=O)N(C)Cc3cccs3)cc2)cc1	8	3	45*	34	2	9
COC(=O)c1cc(NC(=O)CN(c2ccc(OC)cc2)S(=O)(=O)c2ccc(F)cc2)ccc1Cl	-3	-7	7	53*	0	5
O=C(C1CCC1)N1CCC(O)(c2cccc(F)c2)CC1	5	8	1	-24	-3	7
Cc1ccc(S(=O)(=O)N2CCC(C(=O)NC3CC(C)(C)NC(C)(C)C3)CC2)cc1C	6	7	2	-25	-1	2
CC(C(=O)NC1CCCC1)N(C(=O)Cn1nnc(-c2ccc(F)cc2)n1)c1ccccc1F (configuration not stated)	22	2	19	52*	2	3
Nc1nc(CCl)nc(Nc2ccc3ccccc3c2)n1	28	7	2	-41	15*	14
Clc1cc(Cl)cc(Nc2ncnc(-n3cccc3)n2)c1	-3	2	-2	-10	9.0*	11
CC[n+]1c(/C=C2\Sc3ccccc3N2C)ccc2cccc(C)c21	·	-7	29	40	0	-23
COC(=O)[C@]12CCCCC=C1N(CCc1ccc(OC)c(OC)c1)C(=O)[C@H](CC(=O)N1CCN(C(=O)C3CC3)CC1)C2	·	1	5	-10	·	·
O=C(CC1CCCC1)Nc1ccc(Br)cc1	0	-4	3	-12	-2	11
O=C(CCN1C(=O)/C(=C/c2ccc(Cl)cc2)SC1=S)NC1C=CS(=O)(=O)C1 (configuration not stated)	10	6	-1	-12	0	-2
COc1ccc(C(=O)/C=C/c2ccc(N(C)C)cc2)c(OC)c1	-43	6	73*	52*	0	2
CCOC(=O)/C=C(\C)Sc1cc(O)c2ccccc2c1O	46*	2	6	2	-2	-5
Cc1ccc(C(C)C)c(OCCCNCc2cccnc2)c1	2	-3	15	-10	0	6
COc1ccc(C(=O)CCC(=O)NCCc2ccccc2F)cc1	-2	-4	39*	71*	0	1
CC(C)Oc1ccc(F)cc1-c1cc(C(=O)Nc2ccccc2)[nH]n1	·	-6	4	50*	-1	9
CC(C)[C@H](NC(=O)c1c(F)cccc1F)C(=O)Nc1cccc(Br)c1	8	3	1	-3	8.6*	-1
COc1ccc(-c2nc3ccccn3c2NCc2ccc3c(c2)OCO3)cc1	-4	-3	16	44	0	8
